# Shown are actives, neighbours in structure and some others; about 2.1% of the full set was active somewhere.
# EBI2 block: EBI2 receptor antagonists, beta-arrestin recruitment, primary screen, cell-based, luminescence, 7a,25-OHC stimulation, uHTS; actives 0.81% (n = 360,000); G-protein coupled receptor 183 (Homo sapiens), P32249; AID 651636, 2012; inhibition, % at 5 µM; 7a,25-OHC stimulated; in the data active means inhibition above about 38%;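 further: enzyme fragment complementation signal reports receptor beta-arrestin coupling in cells; 0% = agonist plus DMSO wells and 100% = wells without agonist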
# Target sequence (P32249 whole entry, looked up, the tested form may be a part): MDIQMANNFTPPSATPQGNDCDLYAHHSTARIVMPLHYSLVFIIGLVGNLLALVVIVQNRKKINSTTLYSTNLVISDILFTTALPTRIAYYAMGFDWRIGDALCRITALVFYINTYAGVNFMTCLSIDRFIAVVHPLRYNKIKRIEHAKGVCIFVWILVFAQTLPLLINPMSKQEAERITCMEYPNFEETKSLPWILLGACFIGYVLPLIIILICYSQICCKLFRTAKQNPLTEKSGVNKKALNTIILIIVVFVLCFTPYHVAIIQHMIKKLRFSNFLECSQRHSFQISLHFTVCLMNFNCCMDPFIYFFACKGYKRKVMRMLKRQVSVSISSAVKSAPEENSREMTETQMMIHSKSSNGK
# CCR6 antag: CCR6 receptor antagonists, primary screen, cell-based, CHO-K1, luminescence, beta-arrestin, uHTS. CHO-K1 CCR6 PathHunter beta-arrestin, CCL20-stimulated. actives 0.49% (n = 340,000). AID 493098, 2011. C-C chemokine receptor type 6 (Homo sapiens), P51684. inhibition, % at 20 µM;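 active means compounds whose inhibition of the agonist-driven luminescence signal at 20 µM reaches about 50%, limit read from the data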;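 further: cells stimulated with CCL20 at 14 nM final; plate controls were DMSO with CCL20 for no effect and DMSO without agonist for full effect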
# CXCR6 inh: CXCR6 receptor inhibitors, primary screen, cell-based, beta-arrestin, luminescence, CHO-K1 PathHunter, 1536-well | inhibition, % at 20 µM | actives 0.36% (n = 360,000) | C-X-C chemokine receptor type 6 (Homo sapiens), O00574; in the data active means inhibition above about 34%, passing the limit was not always enough;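 further: antagonist mode with CXCL16 agonist at 10 nM final; 0% = 10 nM CXCL16 with DMSO and 100% = unstimulated wells without agonist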
# HTR2A ag: mouse Htr2a agonists via beta-arrestin recruitment, primary screen, cell-based, luminescence | actives 0.66% (n = 360,000) | 5-hydroxytryptamine receptor 2A (Mus musculus), P35363 | CHO-K1 mHTR2A beta-arrestin complementation; percent of 30 µM serotonin response | activation, % at 7.6 µM | AID 624169, 2012;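 active means activation above a run cutoff, the mean activation of all tested compounds plus 3 SD, cut at about 14% in these data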;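 further: 0% = plate median of compound wells and 100% = 30 µM serotonin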
# APJ agonist: agonists of human apelin receptor APJ, primary screen, CHO-K1 cells, PathHunter beta-arrestin, luminescence; activation, % at 20 µM; AID 2520, 2010; actives 0.11% (n = 330,000); 0% DMSO wells, 100% apelin; P35414;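 active means activation more than six SD over the plate average, tested at 20 µM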;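 further: 0% = DMSO alone and 100% = apelin-13 at 10 nM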
#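 Incubation: overnight seeding, 90 min compound at 25 °C, 1 h detection; test system: PathHunter CHO-K1 APJ (AGTRL-1) beta-arrestin reporter cells; amount: 1000 cells/well; doses: one dose, 20 µM compound, 1% DMSO; measured by: beta-gal luminescence; measure: agonist-driven arrestin binding to APJ; benchmarks: negative DMSO alone, positive Apelin-13 at 10 nM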
# APJ antagonist: antagonists of human apelin receptor APJ, primary screen, CHO-K1 cells, beta-arrestin complementation, luminescence; inhibition, % at 20 µM; AID 2521, 2010; actives 0.32% (n = 330,000); P35414;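 active means inhibition above about 40% at 20 µM, limit read from the data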;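 further: cells challenged with 10 nM apelin-13 agonist together with compound; plate controls were apelin-13 plus DMSO wells for no effect and DMSO wells lacking apelin-13 for full effect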
# EBI2 conf: EBI2 antagonist hit retest, beta-arrestin, confirmation, cell-based, single concentration, luminescence, 7a,25-OHC stimulation. shares compounds with EBI2 block. 7a,25-OHC antagonism. inhibition, % at 5 µM. actives 29% (n = 2,400);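 active means inhibition of at least 50%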
# EBI2 ag: EBI2 agonist activity of antagonist hits, confirmation, counter-screen for EBI2 antagonist project, cell-based, single concentration, agonist mode, luminescence; shares compounds with EBI2 block; EBI2-expressing cells, 60 min; 0% vehicle, 100% 7α,25-dihydroxycholesterol control; activation, % at 5 µM; 2,400 tested, under 10 active;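 active means activation of at least 50%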
# bGal counter: E. coli beta-galactosidase enzyme inhibition, confirmation, counter-screen for EBI2 antagonist project, biochemical, luminescence, single concentration. shares compounds with EBI2 block. purified beta-galactosidase, luminescent Galacton Star, 15 min. inhibition, % at 5 µM. actives 1% (n = 2,400);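 active means replicate-average signal at least 3 plate SD below neutral wells, shown as high inhibition, flagging enzyme-inhibiting false positives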;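 further: 0% = DMSO wells with enzyme and 100% = wells lacking enzyme; higher means stronger loss of beta-gal luminescence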
# An asterisk follows results filed as active; . = no result shown.
SMILES,EBI2 block,CCR6 antag,CXCR6 inh,HTR2A ag,APJ agonist,APJ antagonist,EBI2 conf,EBI2 ag,bGal counter
CC(C)(C)n1nnnc1C(c1cccnc1)N1CCN(c2cccc(C(F)(F)F)c2)CC1 (centres undefined),3,-3,6,-6,-3,-7,.,.,.
CCCOc1ccc(-c2nc(OCC)c3ccccc3n2)cc1,7,3,-5,1,-3,19,.,.,.
COc1ccc(Cl)cc1/C=C/c1ccc2cccc(O)c2n1,-6,38,19,-3,-7,39,.,.,.
CCOc1ccc2[nH]c(=O)c(C(c3nnnn3CC3CCCO3)N3CCc4ccccc4C3)cc2c1 (centres undefined),4,-5,3,-2,0,8,.,.,.
COc1cc(C(=O)NC(=S)N(C)Cc2ccccc2)cc(OC)c1OC,2,9,5,-1,-6,5,.,.,.
O=C(NCCc1c[nH]c2ccccc12)C1CCN(S(=O)(=O)c2ccc(F)cc2)CC1,33,13,-3,4,-1,0,.,.,.
CCOc1ccc(NC(=S)Nc2cccnc2)cc1,58*,-8,0,3,-1,18,24,-1,-10
FC(F)(F)c1cccc(CON=C2CCN(c3ncc(C(F)(F)F)cc3Cl)CC2)c1,14,29,-2,3,-4,-12,.,.,.
Cc1ccc(/C=N/NC(=O)CSCc2ccc(Cl)cc2)cc1,62*,2,-3,-5,-1,12,44,-1,-20
CCN(CC)c1ccc(NC(=O)/C=C\c2ccccc2Cl)cc1,49*,24,13,-10,-2,9,47,1,12
O=C(c1ccc(Cl)cc1)C1CCN(C(=O)c2ccc(F)cc2)CC1,49*,11,-7,0,-1,4,14,1,7
CCOC(=O)C1(Cc2ccc(Cl)cc2)CCN(C(C)Cc2ccc(O)c(OC)c2)CC1 (centres undefined),47*,16,7,-6,2,13,17,0,-8
CCOC(=O)c1ccc(CNCc2ccc(C)cc2)cc1,-2,13,-4,4,-1,4,.,.,.
COC(=O)C1=C(C)N(Cc2ccc(C)cc2)C(=O)/C1=C\c1cc(OC)c(OC)c(OC)c1,37,38,12,-3,-1,3,.,.,.
Cc1ccc(S(=O)(=O)N(C)c2ccc(C(=O)Nc3ccc(C)cn3)cc2)cc1,14,8,-8,-5,-1,2,.,.,.
CCC(=O)Nc1c2c(nn1-c1ccc([N+](=O)[O-])cc1)CS(=O)(=O)C2,-3,6,-4,1,-1,-3,.,.,.
Cc1ccc(-c2nnc(N3CCN(C(=O)c4ccco4)CC3)c3ccccc23)cc1,-15,17,9,-5,2,2,.,.,.
CSc1ccc(CN(C)C(=O)c2cc(=O)c3ccccc3o2)cc1,78*,19,-2,-2,-3,14,60*,-1,-14
O=C(c1ccccc1)N1CCN(c2ncccn2)CC1,-2,-2,7,-3,0,-8,.,.,.
Cc1ccc(/C=N/NC(=O)CN2CCN(S(=O)(=O)c3ccc(Br)cc3)CC2)s1,69*,3,-2,2,-3,-6,52*,0,5
CC(C)(C)c1ccc(Cn2cnc(-c3ccc([N+](=O)[O-])cc3)c2)cc1,51*,14,4,1,-2,-11,23,1,6
Cc1cc(OCC(=O)N(C)C2CCCCC2)cc(C)c1Cl,79*,11,-6,-3,-2,-4,43,0,5
Cc1ccc(NC(=O)c2ccc(NS(=O)(=O)c3c(C)noc3C)cc2)cc1C,48*,13,-3,-9,2,8,12,3,-12
COc1cc(-c2noc(C)c2-c2ccc3[nH]ccc3c2)cc(OC)c1OC,6,-5,4,-4,2,-80,.,.,.
O=C1c2cccc3c([N+](=O)[O-])ccc(c23)C(=O)N1O,-14,-16,-13,3,7,-55,.,.,.
SMILES,EBI2 block,CCR6 antag,CXCR6 inh,HTR2A ag,APJ agonist,APJ antagonist,EBI2 conf,EBI2 ag,bGal counter
O=C(Cn1cccc1C(=O)c1ccccc1)NCCCN1CCc2ccccc2C1,16,27,14,0,-1,2,.,.,.
CC(=O)C1CCC2C(CCC3=CC(=O)CCC32)C1 (centres undefined),4,5,1,-1,.,.,.,.,.
Cc1cccc(NC(=O)c2cnc3sccn3c2=O)c1,2,3,5,0,-3,-23,.,.,.
Oc1ccccc1C1=Nc2ncnn2C(c2ccc(F)cc2)C1 (centres undefined),3,22,10,0,-6,17,.,.,.
COc1ccc(-c2c([C@H]3[C@H]4C=CC[C@@H](C)[C@@H]4C(=O)N3Cc3ccccc3)ccc3ccccc23)cc1,11,13,6,-3,-3,-26,.,.,.
O=C(c1ccco1)N1CCN(C(=O)c2cc3c(=O)oc4ccccc4c3s2)CC1,80*,-28,0,1,.,.,61*,1,-4
CCOc1ccc(NC(=S)Nc2cc(-c3ccccc3)[nH]n2)cc1,42*,0,-3,-5,-3,10,19,0,6
Cc1ccc(C)c(N2CCN(C(=O)c3ccc4c(c3)c(C)c(C)n4C)CC2)c1,73*,9,5,0,-4,4,58*,0,-10
CCN(CC(=O)NCc1ccc(Cl)cc1)C(=O)CSc1ccc(Br)cc1,68*,-2,4,-6,0,5,35,0,5
c1ccc(-c2sc3ccccc3c2-c2ccc(OCCN3CCCC3)cc2)cc1,-15,26,-12,-12,2,-6,.,.,.
